Measurements from ChEMBL document CHEMBL3585273, “Discovery of Tricyclic Clerodane Diterpenes as Sarco/Endoplasmic Reticulum Ca(2+)-ATPase Inhibitors and Structure-Activity Relationships” (J Nat Prod, 2015).

Assays:
[1] = biological target: T1, Sarcoplasmic/endoplasmic reticulum calcium ATPase 1 (Oryctolagus cuniculus, UniProt P04191); test: Binding affinity to rabbit skeletal muscle SERCA1a preincubated for 5 mins followed by Mg-ATP addition measured over 6 mins by spectrophotometric analysis
Method in brief: (§1)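 Rabbit skeletal muscle SR-purified SERCA1a (1 mg/mL) equilibrated in E2 state: 1 mM EGTA, 1 mM Mg2+, 10 mM Tes pH 7.5, 100 mM KCl. 10 μg protein plus compound (1.25–100 μM) preincubated 5 min at 23 °C in ATP-regenerating medium (0.1 mM Ca2+, 1 mM PEP, pyruvate kinase, lactate dehydrogenase, 0.175 mM NADH). Started with 5 mM Mg-ATP; A340 read over 6 min; three repeats.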

[2] = biological target: T1, Sarcoplasmic/endoplasmic reticulum calcium ATPase 1; test: Binding affinity to rabbit hind leg muscle SERCA1a by pyruvate kinase and lactate dehydrogenase coupled assay; method in brief: as §1
Sus scrofa = species: Sus scrofa; test: Inhibition of pig kidney outer medulla Na+,K+-ATPase at 50 uM relative to control
Method in brief: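 Purified pig kidney outer medulla Na+,K+-ATPase membranes. Steady-state activity at 37 °C in 130 mM NaCl, 20 mM KCl, 4 mM MgCl2, 3 mM ATP, 20 mM histidine pH 7.4. Read-out is phosphate liberation, with 1 mM ouabain as the nonspecific ATPase blank. Compounds tested over 1–50 μM.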

CCRF-CEM = test: Cytotoxicity against human CCRF-CEM cells assessed as cell viability after 24 hrs by MTT assay; type: functional, cell-based
Method in brief: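 Human acute lymphoblastic leukemia CCRF-CEM cells seeded at 4 × 10^4 cells/well and exposed 24 h to a range of compound concentrations. Viability read by MTT. Doxorubicin served as positive control and 0.1% DMSO as solvent control. IC50 derived by nonlinear regression. Data are means ± SD of three independent experiments.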

[3] = Inhibition of Wistar rat stomach H+,K+-ATPase after 1 hr

T1 sequence (P04191 whole entry): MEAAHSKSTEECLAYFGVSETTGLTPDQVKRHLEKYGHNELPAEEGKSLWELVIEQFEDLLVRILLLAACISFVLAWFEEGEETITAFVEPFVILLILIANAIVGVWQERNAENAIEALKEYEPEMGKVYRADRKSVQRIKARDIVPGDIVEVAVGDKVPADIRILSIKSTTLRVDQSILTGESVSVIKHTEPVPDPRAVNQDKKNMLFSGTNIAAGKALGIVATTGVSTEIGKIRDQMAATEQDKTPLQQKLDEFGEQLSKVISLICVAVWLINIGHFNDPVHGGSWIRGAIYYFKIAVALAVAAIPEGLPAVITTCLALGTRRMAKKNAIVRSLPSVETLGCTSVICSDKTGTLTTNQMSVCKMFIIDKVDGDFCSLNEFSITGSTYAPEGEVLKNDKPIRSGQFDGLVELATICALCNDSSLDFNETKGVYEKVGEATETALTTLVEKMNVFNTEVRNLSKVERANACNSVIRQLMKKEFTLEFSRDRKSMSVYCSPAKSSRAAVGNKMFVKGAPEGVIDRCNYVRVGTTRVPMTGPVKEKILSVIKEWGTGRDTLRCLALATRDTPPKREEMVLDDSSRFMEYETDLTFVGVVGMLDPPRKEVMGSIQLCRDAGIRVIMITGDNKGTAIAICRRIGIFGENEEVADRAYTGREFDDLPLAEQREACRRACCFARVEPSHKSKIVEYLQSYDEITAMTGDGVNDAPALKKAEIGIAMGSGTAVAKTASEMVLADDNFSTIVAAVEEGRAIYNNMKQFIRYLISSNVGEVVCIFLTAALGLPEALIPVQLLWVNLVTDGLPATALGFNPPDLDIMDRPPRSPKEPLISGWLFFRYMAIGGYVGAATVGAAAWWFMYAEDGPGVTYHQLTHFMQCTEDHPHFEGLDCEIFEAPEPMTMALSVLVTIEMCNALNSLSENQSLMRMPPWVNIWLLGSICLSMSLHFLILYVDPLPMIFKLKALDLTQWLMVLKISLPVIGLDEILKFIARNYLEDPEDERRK

| Kd [1] | Compound | IC50 (CCRF-CEM) | other results |
| --- | --- | --- | --- |
| 31.5 µM | C=CC(=C)[C@H](O)C[C@]1(C)[C@H](C)C[C@H](OC(=O)CC(O)CCCCCCCCC)[C@@]23C(=C[C@H](O)C[C@@H]12)[C@@H](OC(C)=O)O[C@H]3OC(C)=O (stereo partly drawn) | – | – |
| 96.5 µM | C=C/C(C)=C/C[C@]1(C)[C@H](C)CC[C@@]23C(=CC(=O)C[C@@H]12)[C@@H](OC(C)=O)O[C@H]3OC(C)=O | – | – |
| – | C[C@H]1O[C@@H](O[C@H]2CC[C@@]3(C)[C@@H](CC[C@]4(C)[C@@H]3C=C[C@]35OC[C@@]6(CCC(C)(C)C[C@H]63)[C@H](O)C[C@]54C)[C@]2(C)CO)[C@H](O)[C@@H](O[C@@H]2O[C@H](CO)[C@@H](O)[C@H](O)[C@H]2O)[C@@H]1O | – | Kd [2]: 50 µM |
| 48.1 µM | C=CC(=C)CC[C@]1(C)[C@H](C)C[C@H](OC(=O)/C=C/c2ccccc2)[C@@]23C(=C[C@H](O)C[C@@H]12)[C@@H](OC(C)=O)O[C@H]3OC(C)=O | – | – |
| 7.5 µM | C=CC(=C)CC[C@]1(C)[C@H](C)C[C@H](OC(=O)CC(O)CCCCCCCCC)[C@@]23C(=C[C@H](O)C[C@@H]12)[C@@H](OC(C)=O)O[C@H]3OC(C)=O (stereo partly drawn) | – | inhibition (Sus scrofa): 26.3% |
| 103 µM | C=CC(=C)CC[C@]1(C)[C@H](C)CC[C@@]23C(C[C@H](OC(C)=O)C[C@@H]12)[C@@H](OC(C)=O)O[C@H]3OC(C)=O (stereo partly drawn) | 12 µM | – |
| 10.1 µM | C=C/C(C)=C/C[C@]1(C)[C@H](C)[C@@H](OC(=O)CCC)[C@H](O)[C@@]23C(=C[C@H](OC)C[C@@H]12)[C@@H](OC(=O)CCC)O[C@H]3OC(C)=O | 0.7 µM | inhibition (Sus scrofa): 4.41% |
| > 100 µM | C=C/C(C)=C/C[C@]1(C)[C@H](C)[C@@H](O)[C@H](O)[C@@]23C(=C[C@H](OC)C[C@@H]12)[C@@H](O)O[C@H]3O | 4.3 µM | inhibition (Sus scrofa): 6.55% |
| – | IVERMECTIN | – | IC50 [3]: 7.59 µM |
| 20.1 µM | C=C/C(C)=C/C[C@]1(C)[C@H](C)C[C@H](OC(C)=O)[C@@]23C(=C[C@H](OC(=O)c4ccc(O)cc4)C[C@@H]12)[C@@H](OC(C)=O)O[C@H]3OC(C)=O | 1.2 µM | – |
| 2 µM | C=C/C(C)=C/C[C@]1(C)[C@H](C)C[C@H](O)[C@@]23C(=C[C@H](OC(=O)c4ccc(O)cc4)C[C@@H]12)[C@@H](OC(C)=O)O[C@H]3OC(C)=O [CASEARBORIN D] | 1.1 µM | inhibition (Sus scrofa): 23.8% |
| – | C[C@H](C[C@H](O)[C@H]1OC1(C)C)C1=C2C[C@H](O)[C@H]3[C@@]4(C)CCC(=O)C(C)(C)[C@@H]4CC[C@]3(C)[C@@]2(C)CC1 [ALISOL B] | – | Kd [2]: 27 µM |
| 32.1 µM | C=CC(=C)CC[C@]1(C)[C@H](C)C[C@H](O)[C@@]23C(=C[C@@H](OC(=O)/C=C/c4ccccc4)C[C@@H]12)[C@@H](OC(C)=O)O[C@H]3OC(C)=O | – | – |

| Compound | Kd [1] | IC50 (CCRF-CEM) | other results |
| --- | --- | --- | --- |
| CC(=O)O[C@H]1O[C@@H](OC(C)=O)[C@]23C1=C[C@H](O)C[C@H]2[C@](C)(CCC1=CCOOC1)[C@H](C)C[C@@H]3OC(=O)/C=C/c1ccccc1 | 22.3 µM | – | – |
